The values that follow come from ChEMBL document CHEMBL1153279, “Antioxidant and antiradical activities of resorcinarene tetranitroxides” (Bioorg Med Chem Lett, 2009).

Structures are written as SMILES.

Data set [1] concerns Radical scavenging activity. The experiment in a line: Antioxidant activity assessed as [drug]/[DPPH]causing 50% DPPH radical scavenging activity after 5 mins. The class given is functional. A digest of the protocol:
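DPPH reacted with scavenger at 25 °C in 1.5 mL EtOH plus 0.5 mL 0.2 M acetate buffer (pH 5.5). DPPH started at 50–100 µM and test scavengers at 0.5–25 µM. Percent DPPH scavenging was read after 5 min and plotted against the [scavenger]/[DPPH] ratio. ECR50 is the ratio giving 50% scavenging.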

Data set [2] in a line: Antiradical activity against 2,2'-azobis-amidinopropane-induced linoleic acid peroxidation assessed as ratio of total oxyradical scavenging capacity to Trolox C. Type of data set: physicochemical. A digest of the protocol: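 Linoleic acid (0.63 mM) was autoxidized by 1 mM ABAP in 0.05 M phosphate buffer (pH 7.4) with 0.02% Lubrol, in air at 37 °C. Conjugated-diene formation was followed at 234 nm. Inhibitor was added once autoxidation ran at constant rate. Efficiency is expressed relative to Trolox C, with stoichiometric factors taken from lag-time ratios and Trolox n set at 2.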

With `Oc1cccc(O)c1` [RESORCINOL], the Activity in data set [1] is 0.29. Also, the Ratio in data set [2] came to 1.7.
Turning to `CC1(C)CC(O)CC(C)(C)N1[O]` [TEMPOL], in data set [1], the Activity was 64. Also, the Ratio in data set [2] was determined as 0.4.
